Measurements as given in ChEMBL document CHEMBL1765040, “Synthesis and antiviral activity of N9-[3-fluoro-2-(phosphonomethoxy)propyl] analogues derived from N6-substituted adenines and 2,6-diaminopurines” (Bioorg Med Chem, 2011).
Activity calls are given as the source filed them. The calls are words filed in the database; no cut-off is given here.

Test system: Human immunodeficiency virus 1
Assay: Antiviral activity against HIV1 3B infected in human CEM cells assessed as inhibition of virus-induced syncytium formation after 4 to 5 days by microscopic analysis
Assay type: functional, organism-based
Settings: Human immunodeficiency virus 1, 3B, CCRF-CEM
Procedure, shortened: (§1)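 CEM cells (~3 × 10^5 cells/mL) infected with 100 CCID50 per mL of HIV-1(IIIB) or HIV-2(ROD), with compound dilutions; 4–5 days at 37 °C, humidified CO2 atmosphere. Giant (syncytium) cell formation scored microscopically; EC50 is the concentration inhibiting giant cell formation by 50%.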

COCCNc1nc(N)nc2c1ncn2C[C@H](CF)OCP(=O)(O)O and COCCNc1nc(N)nc2c1ncn2C[C@@H](CF)OCP(=O)(O)O cannot be ordered by EC50: greater than 100 µM for the first, greater than 100 µM for the second.

Nc1nc(N2CCCC2)c2ncn(C[C@@H](CF)OCP(=O)(O)O)c2n1 and Nc1nc(N2CCCC2)c2ncn(C[C@H](CF)OCP(=O)(O)O)c2n1 cannot be ordered by EC50: greater than 100 µM for the first, greater than 100 µM for the second.

Going from C=CCNc1nc(N)nc2c1ncn2C[C@H](CF)OCP(=O)(O)O to C=CCNc1nc(N)nc2c1ncn2C[C@@H](CF)OCP(=O)(O)O, the EC50 rises from 18 µM to greater than 247 µM. The first is the more potent here.

First: Nc1ncnc2c1ncn2CCOCP(=O)(O)O [ADEFOVIR]
Second: Nc1nc(NC2CC2)c2ncn(C[C@H](CF)OCP(=O)(O)O)c2n1
The EC50 of the first is 1.9-fold lower: 7.4 µM for the first, 14.2 µM for the second.

CCN(CC)c1nc(N)nc2c1ncn2C[C@@H](CF)OCP(=O)(O)O and CCCNc1nc(N)nc2c1ncn2C[C@@H](CF)OCP(=O)(O)O cannot be ordered by EC50: greater than 100 µM for the first, greater than 276 µM for the second.

In the case of CN(C)CCNc1nc(N)nc2c1ncn2C[C@@H](CF)OCP(=O)(O)O, the EC50 is reported as greater than 100 µM.

Test system: Human immunodeficiency virus 2
Assay: Antiviral activity against HIV2 ROD infected in human CEM cells assessed as inhibition of virus-induced syncytium formation after 4 to 5 days by microscopic analysis
Assay type: functional, organism-based
Settings: Human immunodeficiency virus 2, ISOLATE ROD, CCRF-CEM
Procedure, shortened: as §1

COCCNc1nc(N)nc2c1ncn2C[C@H](CF)OCP(=O)(O)O and COCCNc1nc(N)nc2c1ncn2C[C@@H](CF)OCP(=O)(O)O cannot be ordered by EC50: greater than 100 µM for the first, greater than 100 µM for the second.

Nc1nc(N2CCCC2)c2ncn(C[C@@H](CF)OCP(=O)(O)O)c2n1 and Nc1nc(N2CCCC2)c2ncn(C[C@H](CF)OCP(=O)(O)O)c2n1 cannot be ordered by EC50: greater than 100 µM for the first, greater than 100 µM for the second.

Compared with C=CCNc1nc(N)nc2c1ncn2C[C@H](CF)OCP(=O)(O)O, C=CCNc1nc(N)nc2c1ncn2C[C@@H](CF)OCP(=O)(O)O is higher in EC50: 36 µM for the first, greater than 247 µM for the second. The first is the more potent here.

First: Nc1ncnc2c1ncn2CCOCP(=O)(O)O [ADEFOVIR]
Second: Nc1nc(NC2CC2)c2ncn(C[C@H](CF)OCP(=O)(O)O)c2n1
The EC50 of the first is 3.3-fold lower: 7 µM for the first, 22.8 µM for the second. The first is the more potent here.

CCN(CC)c1nc(N)nc2c1ncn2C[C@@H](CF)OCP(=O)(O)O and CCCNc1nc(N)nc2c1ncn2C[C@@H](CF)OCP(=O)(O)O cannot be ordered by EC50: greater than 100 µM for the first, greater than 276 µM for the second.

CN(C)CCNc1nc(N)nc2c1ncn2C[C@@H](CF)OCP(=O)(O)O showed an EC50 greater than 100 µM.

Test system: Moloney murine sarcoma virus
Assay: Antiviral against Moloney murine sarcoma virus infected in mouse C3H/3T3 cells assessed as inhibition of virus-induced cell transformation after 6 days post infection by microscopic analysis
Assay type: functional, organism-based
Settings: C3H/3T3, 144 h
Procedure, shortened: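 Murine embryo fibroblast C3H/3T3 monolayers infected with 75 focus-forming units of MSV, with test compound; transformation examined microscopically at day 6 postinfection. EC50 is the concentration inhibiting MSV-induced transformation by 50%.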

COCCNc1nc(N)nc2c1ncn2C[C@H](CF)OCP(=O)(O)O and COCCNc1nc(N)nc2c1ncn2C[C@@H](CF)OCP(=O)(O)O cannot be ordered by EC50: greater than 100 µM for the first, greater than 100 µM for the second.

Nc1nc(N2CCCC2)c2ncn(C[C@@H](CF)OCP(=O)(O)O)c2n1 and Nc1nc(N2CCCC2)c2ncn(C[C@H](CF)OCP(=O)(O)O)c2n1 cannot be ordered by EC50: greater than 20 µM for the first, greater than 100 µM for the second.

Going from C=CCNc1nc(N)nc2c1ncn2C[C@H](CF)OCP(=O)(O)O to C=CCNc1nc(N)nc2c1ncn2C[C@@H](CF)OCP(=O)(O)O, the EC50 rises from 69 µM to greater than 100 µM. The first is the more potent here.

Going from Nc1ncnc2c1ncn2CCOCP(=O)(O)O [ADEFOVIR] to Nc1nc(NC2CC2)c2ncn(C[C@H](CF)OCP(=O)(O)O)c2n1, the EC50 rises from 2.1 µM to 50 µM (24-fold). The first is the more potent here.

CCN(CC)c1nc(N)nc2c1ncn2C[C@@H](CF)OCP(=O)(O)O and CCCNc1nc(N)nc2c1ncn2C[C@@H](CF)OCP(=O)(O)O cannot be ordered by EC50: greater than 100 µM for the first, greater than 100 µM for the second.

For CN(C)CCNc1nc(N)nc2c1ncn2C[C@@H](CF)OCP(=O)(O)O, the EC50 was greater than 100 µM.

Test system: not listed separately
Assay: Cytotoxicity against human CEM cells assessed as inhibition of cell proliferation after 72 hrs by coulter counter analysis
Assay type: cell-based, CCRF-CEM
Settings: not given
Procedure, shortened: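 CEM cells, (5–7.5) × 10^4 per well, with test compound, grown 72 h at 37 °C in humidified CO2 atmosphere; cells counted by Coulter counter. IC50 is the concentration inhibiting proliferation by 50%.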

COCCNc1nc(N)nc2c1ncn2C[C@H](CF)OCP(=O)(O)O and COCCNc1nc(N)nc2c1ncn2C[C@@H](CF)OCP(=O)(O)O cannot be ordered by CC50 at 72 h: greater than 100 µM for the first, greater than 100 µM for the second.

Nc1nc(N2CCCC2)c2ncn(C[C@@H](CF)OCP(=O)(O)O)c2n1 and Nc1nc(N2CCCC2)c2ncn(C[C@H](CF)OCP(=O)(O)O)c2n1 cannot be ordered by CC50 at 72 h: greater than 100 µM for the first, greater than 100 µM for the second.

C=CCNc1nc(N)nc2c1ncn2C[C@H](CF)OCP(=O)(O)O and C=CCNc1nc(N)nc2c1ncn2C[C@@H](CF)OCP(=O)(O)O cannot be ordered by CC50 at 72 h: greater than 278 µM for the first, greater than 247 µM for the second.

Nc1ncnc2c1ncn2CCOCP(=O)(O)O [ADEFOVIR] and Nc1nc(NC2CC2)c2ncn(C[C@H](CF)OCP(=O)(O)O)c2n1 cannot be ordered by CC50 at 72 h: no less than 250 µM for the first, greater than 278 µM for the second.

CCN(CC)c1nc(N)nc2c1ncn2C[C@@H](CF)OCP(=O)(O)O and CCCNc1nc(N)nc2c1ncn2C[C@@H](CF)OCP(=O)(O)O cannot be ordered by CC50 at 72 h: greater than 100 µM for the first, greater than 276 µM for the second.

CN(C)CCNc1nc(N)nc2c1ncn2C[C@@H](CF)OCP(=O)(O)O gave a CC50 at 72 h greater than 100 µM.

Test system: not listed separately
Assay: Cytotoxicity against human CEM cells assessed as minimum concentration required for morphological alteration by microscopic analysis
Assay type: cell-based, CCRF-CEM
Settings: not given

COCCNc1nc(N)nc2c1ncn2C[C@H](CF)OCP(=O)(O)O and COCCNc1nc(N)nc2c1ncn2C[C@@H](CF)OCP(=O)(O)O cannot be ordered by MCC: greater than 100 µM for the first, greater than 100 µM for the second.

Nc1nc(N2CCCC2)c2ncn(C[C@@H](CF)OCP(=O)(O)O)c2n1 and Nc1nc(N2CCCC2)c2ncn(C[C@H](CF)OCP(=O)(O)O)c2n1 cannot be ordered by MCC: no less than 100 µM for the first, greater than 100 µM for the second.

C=CCNc1nc(N)nc2c1ncn2C[C@H](CF)OCP(=O)(O)O and C=CCNc1nc(N)nc2c1ncn2C[C@@H](CF)OCP(=O)(O)O cannot be ordered by MCC: greater than 100 µM for the first, greater than 100 µM for the second.

Nc1ncnc2c1ncn2CCOCP(=O)(O)O [ADEFOVIR] and Nc1nc(NC2CC2)c2ncn(C[C@H](CF)OCP(=O)(O)O)c2n1 cannot be ordered by MCC: no less than 100 µM for the first, greater than 100 µM for the second.

CCN(CC)c1nc(N)nc2c1ncn2C[C@@H](CF)OCP(=O)(O)O and CCCNc1nc(N)nc2c1ncn2C[C@@H](CF)OCP(=O)(O)O cannot be ordered by MCC: greater than 100 µM for the first, no less than 100 µM for the second.

For CN(C)CCNc1nc(N)nc2c1ncn2C[C@@H](CF)OCP(=O)(O)O, the MCC was greater than 100 µM.

Target: N6-methyl-AMP deaminase, ADAL (Homo sapiens) (UniProt Q6DHV7)
Assay: Activity at human recombinant N6-methyl-AMP deaminase assessed as reaction rate after 60 mins by HPLC analysis
Settings: not given

Chain of N6-methyl-AMP deaminase, ADAL (Homo sapiens) (Q6DHV7 whole entry, looked up): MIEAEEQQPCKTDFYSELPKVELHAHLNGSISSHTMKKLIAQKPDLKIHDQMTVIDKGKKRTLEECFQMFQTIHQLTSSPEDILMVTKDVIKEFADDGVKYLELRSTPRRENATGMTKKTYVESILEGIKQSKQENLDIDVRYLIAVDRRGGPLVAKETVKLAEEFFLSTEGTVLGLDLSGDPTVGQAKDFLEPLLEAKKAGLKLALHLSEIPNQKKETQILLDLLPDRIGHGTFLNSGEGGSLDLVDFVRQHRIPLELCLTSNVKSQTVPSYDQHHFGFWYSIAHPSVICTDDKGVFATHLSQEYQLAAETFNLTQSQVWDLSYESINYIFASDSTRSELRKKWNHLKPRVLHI

First: C=CCNc1nc(N)nc2c1ncn2C[C@H](CF)OCP(=O)(O)O
Second: Nc1nc(NC2CC2)c2ncn(C[C@H](CF)OCP(=O)(O)O)c2n1
The Activity of the first is lower: 5.64 nmol/min/mg for the first, 64.5 nmol/min/mg for the second.

With CCCNc1nc(N)nc2c1ncn2C[C@@H](CF)OCP(=O)(O)O the Activity was “inactive”.
With C=CCNc1nc(N)nc2c1ncn2C[C@@H](CF)OCP(=O)(O)O the Activity was “inactive”.
